Test results taken from ChEMBL document CHEMBL1124046, “2-Methyl-1,3-dioxaazaspiro[4.5]decanes as novel muscarinic cholinergic agonists” (J Med Chem, 1988).

Columns and labels:
[1] = molecular target: T1, Muscarinic acetylcholine receptor (Rattus norvegicus) (UniProt P08482+P08483+P08485+P08911+P10980); details: Cortex
[2] = Ratio of NMS/oxo-M apparent binding affinities (Kapp)
Outline: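 Two rat cortical membrane binding assays, each in triplicate with at least four concentrations, Kapp corrected for radioligand occupancy. [3H]N-methylscopolamine (0.1 nM) run in 20 mM HEPES Krebs' buffer pH 7.4, 60 min at 30 °C. [3H]oxotremorine-M (3.0 nM) run in 20 mM HEPES pH 7.4, 40 min at 30 °C. Ratio taken as NMS Kapp over oxo-M Kapp.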

[3] = molecular target: T1, Muscarinic acetylcholine receptor (Rattus norvegicus); details: Cortex; remark: listed apart in the source
[4] = molecular target: T1, Muscarinic acetylcholine receptor (Rattus norvegicus); test: Percent inhibition of [3H]N-methylscopolamine (NMS) binding to Muscarinic acetylcholine receptor in rat cortex at a concentration of >100 uM
Outline: (§1)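 Rat cortical membranes (male Sprague-Dawley, 250-300 g). Test compound at a single stated concentration; percent inhibition of specific binding is reported. [3H]-N-methylscopolamine (0.1 nM) in 20 mM HEPES Krebs' buffer pH 7.4, 60 min at 30 °C; [3H]oxotremorine-M (3.0 nM) in 20 mM HEPES buffer pH 7.4, 40 min at 30 °C. Ended by filtration.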

[5] = molecular target: T1, Muscarinic acetylcholine receptor (Rattus norvegicus); test: Percent inhibition of [3H]oxotremorine-M binding to Muscarinic acetylcholine receptor in rat cortex at a concentration of >10 uM
Outline: as §1

[6] = molecular target: T1, Muscarinic acetylcholine receptor (Rattus norvegicus); test: Apparent binding affinity at Muscarinic acetylcholine receptor by displacing [3H]oxotremorine-M in rat cortex; format: tissue-based
Outline: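 Membranes from male Sprague-Dawley rat (250-300 g) cortex in 20 mM HEPES buffer pH 7.4; displacement of 3.0 nM [3H]oxotremorine-M, 40 min at 30 °C, ended by filtration onto polyethylenimine-presoaked GF/C filters. Triplicates, at least four concentrations per curve; apparent affinity constant corrected for radioligand occupancy, in µM, geometric mean of n experiments.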

[7] = molecular target: T1, Muscarinic acetylcholine receptor (Rattus norvegicus); details: Cortex; remark: listed apart in the source
[8] = molecular target: T1, Muscarinic acetylcholine receptor (Rattus norvegicus); details: Cortex; remark: listed apart in the source
[9] = molecular target: T1, Muscarinic acetylcholine receptor (Rattus norvegicus); details: Cortex; remark: listed apart in the source
[10] = molecular target: T1, Muscarinic acetylcholine receptor (Rattus norvegicus); test: Apparent binding affinity at Muscarinic acetylcholine receptor, by displacing [3H]N-methylscopolamine (NMS) in rat cortex at a concentration of >100 uM; format: tissue-based
Outline: (§2)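 Membranes from cortex of male Sprague-Dawley rats (250-300 g). Displacement curves with 0.1 nM [3H]-N-methylscopolamine in 20 mM HEPES Krebs' buffer pH 7.4, 60 min at 30 °C; or with 3.0 nM [3H]oxotremorine-M in 20 mM HEPES buffer pH 7.4, 40 min at 30 °C. Filtration read-out. Triplicates, at least four concentrations. Kapp corrected for radioligand occupancy; geometric mean of n experiments.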

[11] = molecular target: T1, Muscarinic acetylcholine receptor (Rattus norvegicus); test: Apparent binding affinity at Muscarinic acetylcholine receptor by displacing [3H]oxotremorine-M in rat cortex at a concentration of >10 uM; format: tissue-based
Outline: as §2

K app [1]	Ratio [2]	K app [6]	Structure (SMILES)	inhibition [4]	inhibition [5]	also measured
24 µM	4100		C[N+](C)(C)CCOC(N)=O			K app [3]: 0.0058 µM
	470		CC1OCC2(CCNCC2)O1 (stereo not drawn)			K app [7]: 0.092 µM; K app [8]: 43 µM
	130	0.04 µM	CCN1C(=O)CC2(CCN(C)CC2)C1=O			K app [9]: 5 µM

More lines, now with the values behind:

Structure (SMILES)	K app [1]	Ratio [2]	K app [6]	inhibition [4]	inhibition [5]	also measured
CC1OCC2(CCCN(C)C2)O1 (stereo in doubt; 4a)				24%	4%	
CCC1OCC2(CCN(C)CC2)O1 (stereo not drawn)	5.3 µM	24	0.22 µM			
CC1OCC2(CCCN(C)C2)O1 (stereo in doubt; 4b)				19%	10%	
CC1OCC2(CCCNC2)O1 (stereo not drawn)				29%	25%	inhibition [10]: 20%; inhibition [11]: 13%
C[C@H]1OCC2(CN3CCC2CC3)O1 (stereo partly drawn)	4.9 µM	140	0.035 µM			
